Assay results published in ChEMBL document CHEMBL1126605, “Antitumor agents. 139. Synthesis and biological evaluation of thiocolchicine analogs 5,6-dihydro-6(S)-(acyloxy)- and 5,6-dihydro-6(S)-[(aroyloxy)methyl]-1,2,3-trimethoxy-9-(methylthio)-8H- cyclohepta[a]naphthalen-8-ones as novel cytotoxic and antimitotic agents” (J Med Chem, 1993).

What was measured:
A549 = assay: Cytotoxicity against human solid tumor lung carcinoma A549 cell line; assay type: functional; conditions: read-out: ED50 (the source's name)
P388 [1] = assay: (§1) Cytotoxicity against murine P388 leukemia cell line; assay type: functional; conditions: Mus musculus, read-out: ED50 (the source's name)
HCT-8 = assay: Cytotoxicity against human solid tumor Colon carcinoma HCT-8 cell line; assay type: functional; conditions: read-out: ED50 (the source's name)
Tubulin [2] = biological target: T1, Tubulin (Bos taurus, UniProt Q6B856+Q862L2+Q862F3); assay: Evaluated for the inhibition of tubulin polymerization without pre-incubation; assay type: functional
TE-671 = assay: Cytotoxicity against human central nervous system carcinoma TE671 cell line; assay type: functional; conditions: read-out: ED50 (the source's name)
Tubulin [3] = biological target: T1, Tubulin; assay: Inhibition of tubulin polymerization with preincubation for 15 minutes at 37 degree Centigrade prior to addition of the GTP required for polymerization; assay type: functional
RPMI-7951 = assay: cells; assay type: functional; conditions: Homo sapiens, read-out: ED50 (the source's name)
KB = assay: Cytotoxicity against human solid tumor nasopharyngeal carcinoma KB cell line; assay type: functional; conditions: read-out: ED50 (the source's name)
Tubulin (Bos taurus) = Tubulin (Bos taurus) (UniProt Q6B856+Q862L2+Q862F3); conditions: at 5 µM
Burkitts lymphoma cell = assay: Growth inhibition on human burkitt lymphoma cells after 36 h; assay type: functional, cell-based
Tubulin [4] = biological target: T1, Tubulin; assay: Compound was evaluated for the inhibition of tubulin polymerization without pre-incubation; assay type: functional
How it was run: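 Drug, tubulin and the GTP needed for polymerization were all mixed before the reaction mixtures were incubated at 37 °C, with no drug–tubulin preincubation. IC50 is the drug concentration inhibiting polymerization, given ± SD from at least three experiments per compound.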

P388 [5] = assay: as §1; assay type: functional, Homo sapiens; conditions: Mus musculus, read-out: ED50 (the source's name)

`COc1cc2c(c(OC)c1OC)-c1ccc(SC)c(=O)cc1[C@@H](COC(=O)c1ccccc1F)C2` showed an EC50 (A549) of 140 nM, an EC50 (P388 [1]) of 12 nM and an EC50 (HCT-8) of 6400 nM. The IC50 (Tubulin [2]) was 3800 nM, the EC50 (TE-671) was 129 nM and the IC50 (Tubulin [3]) was 3000 nM. It also gave an EC50 (RPMI-7951) of 40 nM, an EC50 (KB) of 110 nM and an inhibition (Tubulin (Bos taurus)) of 91%.
`COc1cc2c(c(OC)c1OC)-c1ccc(SC)c(=O)cc1[C@@H](COC(=O)c1ccc(Br)cc1)C2` showed an EC50 (A549) of 17000 nM, an EC50 (P388 [1]) of 110 nM and an EC50 (HCT-8) of 9200 nM. For the same molecule, the EC50 (TE-671) was 129 nM, the IC50 (Tubulin [3]) was > 40000 nM and the EC50 (RPMI-7951) was 110 nM. It also gave an EC50 (KB) of 92 nM and an inhibition (Tubulin (Bos taurus)) of 2%.
Work on `COc1cc2c(c(OC)c1OC)-c1ccc(SC)c(=O)cc1[C@@H](COC(=O)c1ccc([N+](=O)[O-])cc1)C2` yielded an EC50 (A549) of 4280 nM, an IC50 (Burkitts lymphoma cell) of 20 nM and an EC50 (P388 [1]) of 10 nM. It also gave an EC50 (HCT-8) of 5670 nM, an EC50 (TE-671) of 10 nM and an IC50 (Tubulin [3]) of 6600 nM. The EC50 (RPMI-7951) was 114 nM, the EC50 (KB) was 13 nM and the inhibition (Tubulin (Bos taurus)) was 78%.
`CCC(=O)OC[C@H]1Cc2cc(OC)c(OC)c(OC)c2-c2ccc(SC)c(=O)cc21` gave an EC50 (A549) of 220 nM, an EC50 (P388 [1]) of 8 nM and an EC50 (HCT-8) of 162 nM. It also gave an EC50 (TE-671) of 0.12 nM, an IC50 (Tubulin [3]) of 3400 nM and an EC50 (RPMI-7951) of 0.093 nM. The EC50 (KB) was 93 nM and the inhibition (Tubulin (Bos taurus)) was 83%.
Molecule `CC(C)n1cnc2c(Nc3ccc(Br)cc3)nc(N3CCC[C@@H]3CO)nc21` has an EC50 (A549) of 240 nM, an IC50 (Burkitts lymphoma cell) of 60 nM and an EC50 (P388 [1]) of 144 nM. The EC50 (HCT-8) was 160 nM, the IC50 (Tubulin [2]) was 3700 nM and the EC50 (TE-671) was 26 nM. For the same molecule, the IC50 (Tubulin [3]) was 3600 nM, the EC50 (RPMI-7951) was 134 nM and the EC50 (KB) was 144 nM. The inhibition (Tubulin (Bos taurus)) was 53%.
With `COc1cc2c(cc1O)CCc1cc(OC)c(OC)c(OC)c1-2` the IC50 (Tubulin [4]) was > 100000 nM.
Work on `CCOC(=O)OC[C@H]1Cc2cc(OC)c(OC)c(OC)c2-c2ccc(SC)c(=O)cc21` yielded an EC50 (A549) of 0.001 nM, an EC50 (P388 [1]) of 16 nM and an EC50 (HCT-8) of 179 nM. The IC50 (Tubulin [2]) was 4300 nM, the EC50 (TE-671) was 0.001 nM and the IC50 (Tubulin [3]) was 3700 nM. The EC50 (RPMI-7951) was 0.001 nM, the EC50 (KB) was 11 nM and the inhibition (Tubulin (Bos taurus)) was 60%.
`COc1cc2c(c(OC)c1OC)-c1ccc(SC)c(=O)cc1[C@@H](COC(=O)c1cccc(C#N)c1)C2` gave an EC50 (A549) of 8220 nM, an EC50 (P388 [1]) of 99 nM and an EC50 (HCT-8) of 5780 nM. For the same molecule, the EC50 (TE-671) was 1530 nM, the IC50 (Tubulin [3]) was > 40000 nM and the EC50 (RPMI-7951) was 629 nM. It also gave an EC50 (KB) of 139 nM and an inhibition (Tubulin (Bos taurus)) of 0%.
`COc1cc2c(ccc3cc(OC)c(OC)c(OC)c32)cc1O` showed an IC50 (Tubulin [4]) of 100000 nM.
Work on `COc1cc2c(c(OC)c1OC)-c1ccc(OC)c(=O)cc1[C@@H](NC(C)=O)CC2` [COLCHICINE] yielded an EC50 (A549) of 18 nM, an IC50 (Burkitts lymphoma cell) of 50 nM and an EC50 (HCT-8) of 175 nM. It also gave an EC50 (TE-671) of 1 nM, an EC50 (P388 [5]) of 100 nM and an EC50 (RPMI-7951) of 1 nM. The EC50 (KB) was 2 nM.
For `COc1ccc(C(=O)OC[C@H]2Cc3cc(OC)c(OC)c(OC)c3-c3ccc(SC)c(=O)cc32)cc1`, the EC50 (A549) was > 10 µg/mL, the EC50 (P388 [1]) was 138 nM and the EC50 (HCT-8) was 3280 nM. The EC50 (TE-671) was 2 nM, the IC50 (Tubulin [3]) was > 40000 nM and the EC50 (RPMI-7951) was 806 nM. The EC50 (KB) was 806 nM and the inhibition (Tubulin (Bos taurus)) was 0%.
In the case of `COc1cc2c(c(OC)c1OC)-c1ccc(SC)c(=O)cc1[C@@H](COC(C)=O)C2`, the EC50 (A549) is reported as 1940 nM, the EC50 (P388 [1]) is reported as 96 nM and the EC50 (HCT-8) is reported as 5710 nM. For the same molecule, the EC50 (TE-671) was 1320 nM, the IC50 (Tubulin [3]) was 3400 nM and the EC50 (RPMI-7951) was 144 nM. It also gave an EC50 (KB) of 132 nM and an inhibition (Tubulin (Bos taurus)) of 56%.
Work on `COc1cc2c(c(OC)c1OC)-c1ccc(SC)c(=O)cc1[C@@H](COC(=O)c1cccc([N+](=O)[O-])c1)C2` yielded an EC50 (A549) of 1470 nM, an IC50 (Burkitts lymphoma cell) of 600 nM and an EC50 (P388 [1]) of 1050 nM. The EC50 (HCT-8) was 19 nM, the EC50 (TE-671) was 936 nM and the IC50 (Tubulin [3]) was > 40000 nM. It also gave an EC50 (RPMI-7951) of 1090 nM, an EC50 (KB) of 1050 nM and an inhibition (Tubulin (Bos taurus)) of 0%.
With `C=C1Cc2cc(OC)c(OC)c(OC)c2-c2ccc(SC)c(=O)cc21` the EC50 (A549) was 252 nM, the EC50 (P388 [1]) was 22 nM and the EC50 (HCT-8) was 196 nM. For the same molecule, the IC50 (Tubulin [2]) was 2800 nM, the EC50 (TE-671) was 0.084 nM and the IC50 (Tubulin [3]) was 2400 nM. It also gave an EC50 (RPMI-7951) of 0.084 nM, an EC50 (KB) of 140 nM and an inhibition (Tubulin (Bos taurus)) of 91%.
Work on `COc1cc2c(c(OC)c1OC)-c1ccc(SC)c(=O)cc1[C@@H](COC(=O)c1cccc(F)c1)C2` yielded an EC50 (A549) of 80 nM, an EC50 (P388 [1]) of 141 nM and an EC50 (HCT-8) of 161 nM. The EC50 (TE-671) was 0.02 nM, the IC50 (Tubulin [3]) was > 40000 nM and the EC50 (RPMI-7951) was 100 nM. For the same molecule, the EC50 (KB) was 110 nM and the inhibition (Tubulin (Bos taurus)) was 0%.
In the case of `COc1cc2c(c(OC)c1OC)-c1ccc(SC)c(=O)cc1[C@@H](COC(=O)c1ccc(F)cc1)C2`, the EC50 (A549) is reported as 1570 nM, the EC50 (P388 [1]) is reported as 81 nM and the EC50 (HCT-8) is reported as 1970 nM. The EC50 (TE-671) was 1250 nM, the IC50 (Tubulin [3]) was > 40000 nM and the EC50 (RPMI-7951) was 926 nM. For the same molecule, the EC50 (KB) was 1070 nM and the inhibition (Tubulin (Bos taurus)) was 0%.
`CCCC(=O)OC[C@H]1Cc2cc(OC)c(OC)c(OC)c2-c2ccc(SC)c(=O)cc21` showed an EC50 (A549) of 1370 nM, an EC50 (P388 [1]) of 0.09 nM and an EC50 (HCT-8) of 3040 nM. For the same molecule, the EC50 (TE-671) was 23 nM, the IC50 (Tubulin [3]) was 4500 nM and the EC50 (RPMI-7951) was 0.022 nM. The EC50 (KB) was 0.13 nM and the inhibition (Tubulin (Bos taurus)) was 46%.
